From publication PMC8969127 (Molecular Pharmacology, 2022)
Like-named read-outs stand apart in the source and are kept apart here.

Biological target: CatSper (Homo sapiens, UniProt Q7RTX7+Q86XQ3+Q8NEC5+Q96P56)
Test: Human sperm calcium influx assay, activation
Assay type: cell-based
Details: for Emax, %, Steroid Alone: percent of response to saturating PROG (3 µM); for fold less potent than PROG (calcium influx): relative to PROG; for Emax: read-out: Emax, %, Steroid Alone; for fold lower activity than the corresponding pregnanolones (10–11): hydroxylation of the 21 position
Procedure, shortened: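 Semen from healthy donors was liquefied at 37 °C, washed twice in low pH/low K+ buffer (pH 6.7, 0.2 mM CaCl2), then loaded with 10 µM Fluo-4-AM plus 1 mM probenecid, 30 min, room temperature, dark. On FLIPR, buffer was added first, then openers 2 min later. Fluorescence was read for 7 min at 2-s intervals. EC50 came from 8-point, 3-fold dilutions in duplicate, peak height, four-parameter fit. Emax is relative to 3 µM progesterone. Activators were retested with 30 µM mibefradil.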

[1] = pEC50, calcium influx, Steroid Alone, human sperm, mean ±SD

Row | Compound | pEC50, calcium influx, Steroid Alone (human sperm, mean ±SD) | Emax, %, Steroid Alone | fold less potent than PROG (calcium influx) | EC50 [1] | Emax | other results
1 | CC(=O)[C@H]1CC[C@H]2[C@@H]3CC[C@H]4CC(=O)CC[C@]4(C)[C@H]3CC[C@]12C [compound 15, 5β-dihydroprogesterone] | 6.87 ± 0.17 | 95% | ~30 fold |  |  | 
2 | CC(=O)[C@H]1CC[C@H]2[C@@H]3C[C@H]4O[C@]45CC(=O)CC[C@]5(C)[C@H]3CC[C@]12C [compound 17, 5β,6β-epoxypregnan-3,20-dione] |  |  |  | 417 nM | 84% | 
3 | CC#C[C@]1(O)CC[C@H]2[C@@H]3CCC4=CC(=O)CCC4=C3[C@@H](c3ccc(N(C)C)cc3)C[C@@]21C [compound 33, mifepristone (RU-486)] |  |  |  | 4680 nM | 109% | 
4 | CC(=O)[C@H]1CC[C@H]2[C@@H]3C[C@@H](O)C4=CC(=O)CC[C@]4(C)[C@H]3CC[C@]12C [compound 21, 6β-hydroxyprogesterone] | 6.91 ± 0.10 | 116% |  |  |  | 
5 | CC(=O)[C@@]1(O)CC[C@H]2[C@@H]3C[C@H](C)C4=CC(=O)CC[C@]4(C)[C@H]3CC[C@@]21C [compound 30, 17α-hydroxy-6α-methylprogesterone] | 6.33 ± 0.10 | 96% |  |  |  | fold reduction of activity relative to 17α-hydroxyprogesterone (addition of a 6α-methyl group): 47 fold
6 | CC(=O)[C@H]1CC[C@H]2[C@@H]3CC[C@H]4CC(=O)CC[C@]4(C)[C@H]3CC[C@]12C [compound 14, 5α-dihydroprogesterone] | 6.99 ± 0.05 | 87% | ~30 fold |  |  | 
7 | C[C@]12CC[C@@H](O)C[C@@H]1CC[C@@H]1[C@@H]2CC[C@]2(C)[C@@H](C(=O)CO)CC[C@@H]12 [compound 27, 3α,5α-THDOC] | 6.05 ± 0.21 | 96% | ≥ 240 fold |  |  | fold lower activity than the corresponding pregnanolones (10–11): threefold
8 | CC(=O)[C@H]1CC[C@H]2[C@@H]3CC[C@H]4C[C@@H](O)CC[C@]4(C)[C@H]3CC[C@]12C [compound 12, 3β,5α-pregnanolone] | 7.16 ± 0.11 | 99% |  |  |  | 
9 | CC(=O)[C@H]1CC[C@H]2[C@@H]3CC[C@@H]4C[C@H](O)CC[C@]4(C)[C@H]3CC[C@]12C [compound 11, 3α,5β-pregnanolone] | 6.26 ± 0.25 | 102% |  |  |  | 
10 | CC(=O)O[C@]1(C(C)=O)CC[C@H]2[C@@H]3CCC4=CC(=O)CCC4=C3[C@@H](c3ccc(N(C)C)cc3)C[C@@]21C [compound 34, ulipristal acetate] |  |  |  | > 10000 nM | 27% | 
11 | CC(=O)C1(O)CCC2C3CCC4=CC(=O)CCC4(C)C3CCC21C (stereo not drawn) [compound 25, 17α-hydroxyprogesterone] |  |  | threefold | 10.5 nM | 115% | 
12 | CC(=O)[C@@]1(O)CC[C@H]2[C@@H]3CCC4=CC(=O)CCC4=C3[C@@H](c3ccc(N(C)C)cc3)C[C@@]21C [compound 32, ulipristal] |  |  |  | 3550 nM | 106% | 
13 | C=C1C[C@H]2[C@@H]3CCC4=CC(=O)CC[C@@H]4[C@H]3CC[C@]2(C)[C@@]1(OC(C)=O)C(C)=O [compound 35, segesterone acetate] | <5 | 57% |  |  |  | 
14 | C[C@]12CC[C@H]3[C@@H](CCC4=CC(=O)CC[C@@]43C)[C@@H]1CC[C@@H]2O [compound 36, testosterone] |  |  |  |  | 114% | EC50: 219 nM
15 | CC(=O)[C@H]1CC[C@H]2[C@@H]3CCC4=CC(=O)CC[C@]4(C)[C@H]3[C@H](O)C[C@]12C [compound 24, 11α-hydroxyprogesterone] | 6.90 ± 0.08 | 100% | 35 fold |  |  | 
16 | CC(=O)[C@H]1CC[C@H]2[C@@H]3C[C@@H]4O[C@@]45CC(=O)CC[C@]5(C)[C@H]3CC[C@]12C [compound 16, 5α,6α-epoxypregnan-3,20-dione] |  |  |  | 832 nM | 83% | 
17 | CC(=O)O[C@]1(C(C)=O)CC[C@H]2[C@@H]3CCC4=CC(=O)CC[C@]4(C)[C@H]3CC[C@@]21C [compound 29, 17α-acetoxyprogesterone] |  | 31% |  |  |  | 

Row | Compound | pEC50, calcium influx, Steroid Alone (human sperm, mean ±SD) | Emax, %, Steroid Alone | fold less potent than PROG (calcium influx) | EC50 [1] | Emax | other results
18 | C[C@H]1C[C@]2(C)[C@@H](O)CC[C@H]2[C@@H]2CCC3=CC(=O)CC[C@@H]3[C@H]21 [compound 38, 11β-methyl-19-nortestosterone] | 6.37 ± 0.32 | 85% |  |  |  | 
19 | C[C@]12CC[C@@H]3c4ccc(O)cc4CC[C@H]3[C@@H]1CC[C@@H]2O [compound 37, 17β-estradiol] |  |  |  | 295 nM | 94% | 
20 | CC(=O)[C@H]1CC[C@H]2[C@@H]3C[C@@H](C)C4=CC(=O)CC[C@]4(C)[C@H]3CC[C@]12C [compound 19, 6β-methylprogesterone] | 6.58 ± 0.12 | 90% |  |  |  | 
21 | CC(=O)[C@H]1CC[C@H]2[C@@H]3C[C@H](C)C4=CC(=O)CC[C@]4(C)[C@H]3CC[C@]12C [compound 20, 6α-methylprogesterone] | 6.16 ± 0.14 | 96% | 190 fold |  |  | 
22 | C[C@]12CCC(=O)C=C1[C@@H]1C[C@@H]1[C@H]1[C@@H]3[C@@H]4C[C@@H]4[C@@]4(CCC(=O)O4)[C@@]3(C)CC[C@@H]12 [compound 31, drospirenone] |  |  |  | 525 nM | 115% | 
23 | C[C@]12CC[C@@H](O)C[C@H]1CC[C@@H]1[C@@H]2CC[C@]2(C)[C@@H](C(=O)CO)CC[C@@H]12 [compound 26, 3α,5β-THDOC] | 5.80 ± 0.26 | 100% | ≥ 240 fold |  |  | fold lower activity than the corresponding pregnanolones (10–11): threefold
24 | CCCCC[C@H](O)/C=C/[C@H]1[C@H](O)CC(=O)[C@@H]1CCCCCCC(=O)O [compound 2, prostaglandin E1] |  |  |  | 3.98 nM | 101% | 
25 | CC(=O)[C@H]1CC[C@H]2[C@@H]3C[C@@H](C)[C@@]4(O)CC(=O)CC[C@]4(C)[C@H]3CC[C@]12C [compound 22, 5α-hydroxy-6β-methylpregnan-3,20-dione] |  |  |  | 5010 nM | 95% | 
26 | CC(=O)[C@H]1CC[C@H]2[C@@H]3CC[C@H]4C[C@H](O)CC[C@]4(C)[C@H]3CC[C@]12C [compound 10, 3α,5α-pregnanolone] | 6.56 ± 0.21 | 85% |  |  |  | 
27 | C[C@@H]1CC2=CC(=O)CC[C@@H]2[C@@H]2[C@@H]1[C@@H]1CC[C@H](O)[C@@]1(C)C[C@@H]2C [compound 40, 7α,11β-dimethylandrolone] | 6.06 ± 0.49 | 80% |  |  |  | 
28 | CC(=O)[C@H]1CC[C@H]2[C@@H]3CCC4=CC(=O)CC[C@]4(C)[C@H]3[C@@H](O)C[C@]12C [compound 23, 11β-hydroxyprogesterone] |  |  | 5 fold | 18.6 nM | 90% | 
29 | CC(=O)[C@H]1CC[C@H]2[C@@H]3CC[C@@H]4C[C@@H](O)CC[C@]4(C)[C@H]3CC[C@]12C [compound 13, 3β,5β-pregnanolone] | 6.89 ± 0.20 | 92% |  |  |  | 
30 | CC(=O)[C@H]1CC[C@H]2[C@@H]3CCC4=CC(=O)C(C)(C)C[C@]4(C)[C@H]3CC[C@]12C [compound 18, 2,2-dimethylprogesterone] | 6.31 ± 0.16 | 99% | 135 fold |  |  | 
31 | C[C@@H]1CC2=CC(=O)CC[C@@H]2[C@H]2CC[C@]3(C)[C@@H](O)CC[C@H]3[C@@H]21 [compound 39, 7α-methyl-19-nortestosterone] | 6.25 ± 0.37 | 86% |  |  |  | 
32 | CC(=O)[C@H]1[C@H](O)C[C@H]2[C@@H]3CCC4=CC(=O)CC[C@]4(C)[C@H]3CC[C@@]21C [compound 28, 16α-hydroxyprogesterone] | 6.77 ± 0.18 | 106% | 46 fold |  |  | 
33 | C[C@H]1C[C@]2(C)[C@@H](O)CC[C@H]2[C@H]2[C@H]1[C@H]1CCC(=O)C=C1C[C@@H]2C [compound 41, 7β,11β-dimethylandrolone] | 5.41 ± 0.24 | 42% |  |  |  | 
